≈ marks a conversion by molar mass, not a printed value. Calls of active or inactive are those of the source. No cut-off for these calls is given here.
Columns and labels:
[1] = test system: PBMC; assay: Immunostimulatory activity against human PBMC assessed as suppression of RANTES production at 22 uM after 72 hrs; type: functional
[2] = test system: Human immunodeficiency virus 1; assay: Antiviral activity against R5 tropic HIV-1 clade G isolate BCF-DIOUM infected in human PBMC assessed as inhibition of viral replication […] by ELISA; type: functional, organism-based; conditions: Human immunodeficiency virus 1, clade G isolate BCF-DIOUM
Summary of the method: (§1)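 PBMCs from healthy donors were stimulated with PHA (2 μg/ml) for 3 days, then seeded at 0.5 × 10^6 cells/well in RPMI 1640 with 10% FCS, IL-2 (25 U/ml) and compound. Virus was added at a final 250 pg p24/ml. Supernatant was taken at day 12 for p24 antigen ELISA.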

[3] = test system: PBMC; assay: Immunostimulatory activity against human PBMC assessed as IP-10 production at 21 uM after 72 hrs; type: functional, cell-based
Summary of the method: (§2)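 Unstimulated PBMCs and PHA-blasts from three donors, in three independent experiments, cultured with test compound at 20 μg/ml (21 or 22 μM). Supernatants collected after 72 h. The cytokine profile was read on a Bio-Plex 27-plex human cytokine bead immunoassay, using beads coupled to cytokine-specific monoclonal antibodies and run per the kit instructions.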

[4] = Cytotoxicity against human PBMC after 7 days by trypan blue staining; type: cell-based
[5] = Cytotoxicity against human PBMC cells after 3 to 4 days; type: cell-based
[6] = test system: PBMC; assay: Immunostimulatory activity against human PBMC assessed as PDGF production at 21 uM after 72 hrs; type: functional, cell-based; summary of the method: as §2
[7] = Aqueous solubility of the compound at physiological pH; type: physicochemical; conditions: aqueous medium
[8] = test system: PBMC; assay: Immunostimulatory activity against human PBMC assessed as IL-8 production at 22 uM after 72 hrs; type: functional, cell-based; summary of the method: as §2
[9] = Cytotoxicity against human U87 cells after 3 to 4 days; type: cell-based, U-87MG ATCC
Summary of the method: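 Cells seeded at 20,000–75,000 per well with compound dilutions, incubated 3–4 days at 37°C, and counted on a Coulter particle counter; CC50 is the concentration inhibiting proliferation by 50%.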

[10] = test system: PBMC; assay: Immunostimulatory activity against human PBMC assessed as IL-1ra production at 22 uM after 72 hrs; type: functional, cell-based; summary of the method: as §2
[11] = test system: PBMC; assay: Immunostimulatory activity against human PBMC assessed as RANTES production at 21 uM after 72 hrs; type: functional, cell-based; summary of the method: as §2
[12] = test system: Human immunodeficiency virus 1; assay: Antiviral activity against R5 tropic HIV-1 clade F isolate BZ163 infected in human PBMC assessed as inhibition of viral replication after 12 days by ELISA; conditions: Human immunodeficiency virus 1, clade F isolate BZ163, 12 days
[13] = test system: PBMC; assay: Immunostimulatory activity against human PBMC assessed as MIP-1beta production at 22 uM after 72 hrs; type: functional, cell-based; summary of the method: as §2
[14] = Antiviral activity against SIV mac251 infected in human HUT78 cells assessed as prevention of syncytium formation between persistently SIV mac251-infected HUT-78 cells and uninfected CEM cells after 3 to 4 days by ELISA; type: functional, cell-based, Simian immunodeficiency virus - mac; conditions: Simian immunodeficiency virus, 251, CCRF-CEM
[15] = test system: PBMC; assay: Immunostimulatory activity against human PBMC assessed as suppression of IL-15 production at 21 uM after 72 hrs; type: functional; summary of the method: as §2
[16] = test system: Human immunodeficiency virus 1; assay: Antiviral activity against X4 tropic HIV-1 group O isolate BCF06 infected in human PBMC assessed as inhibition of viral replication […] by ELISA; type: functional, organism-based; conditions: Human immunodeficiency virus 1, group O isolate BCF06; summary of the method: as §1
[17] = Binding affinity to HIV-1 HXB2 gp41 assessed as dissociation rate constant after 6 mins by SPR analysis in presence of 10 mM CaCl2; design: species or system Human immunodeficiency virus 1
[18] = test system: PBMC; assay: Immunostimulatory activity against human PBMC assessed as MIP-1alpha production at 21 uM after 72 hrs; type: functional, cell-based; summary of the method: as §2
[19] = test system: Human immunodeficiency virus 2; assay: Ratio of EC90 to EC50 for X4 tropic HIV-2 BV-5061 W infected in human PBMC
[20] = test system: Human immunodeficiency virus 1; assay: Antiviral activity against R5 tropic HIV-1 clade C isolate ETH2220 infected in human PBMC assessed as inhibition of viral replication after 12 days by ELISA; conditions: Human immunodeficiency virus 1, clade C isolate ETH2220, 12 days
[21] = test system: PBMC; assay: Immunostimulatory activity against human PBMC assessed as PDGF production at 22 uM after 72 hrs; type: functional, cell-based; summary of the method: as §2
[22] = test system: PBMC; assay: Immunostimulatory activity against human PBMC assessed as suppression of IL-9 production at 21 uM after 72 hrs; type: functional; summary of the method: as §2
[23] = test system: Human immunodeficiency virus 1; assay: Antiviral activity against R5 tropic HIV-1 Bal infected in human Raji cells expressing DC-SIGN gene assessed as inhibition of virus capture by Raji cells after 60 mins by ELISA; type: functional, organism-based; conditions: Human immunodeficiency virus 1, Bal, 1 h
[24] = test system: PBMC; assay: Immunostimulatory activity against human PBMC assessed as GM-CSF production at 22 uM after 72 hrs; type: functional, cell-based
[25] = test system: PBMC; assay: Immunostimulatory activity against human PBMC assessed as IL-2 production at 21 uM after 72 hrs; type: functional, cell-based; summary of the method: as §2
[26] = test system: PBMC; assay: Immunostimulatory activity against human PBMC assessed as suppression of IL-13 production at 22 uM after 72 hrs; type: functional; summary of the method: as §2
[27] = Aqueous solubility of the compound; type: physicochemical; conditions: aqueous medium; read-out: Activity
[28] = Chemical stability of the compound in PBS solution at 50 degC after 4 days by HPLC; type: physicochemical; conditions: buffer, 96 h
Summary of the method: (§3)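 1 mM compound held 4 days in PBS at 50°C, or in 7 mM sodium phosphate pH 4.0 at room temperature; then analysed by reverse-phase HPLC (phosphate/heptanesulfonate pH 3.2 buffer–acetonitrile gradient, 1 ml/min).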

[29] = test system: PBMC; assay: Cytotoxicity against human PBMC cells at 500 uM after 7 days; type: cell-based; conditions: 168 h
Summary of the method: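 Mock-infected PHA-stimulated PBMC exposed to compound in RPMI 1640 with 10% FCS and IL-2 (25 U/ml); viability measured by trypan blue staining at day 7.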

[30] = Chemical stability of the compound in 7mM sodium phosphate buffer after 4 days by HPLC at pH 4; type: physicochemical; conditions: pH 4, 96 h; summary of the method: as §3
[31] = test system: Human immunodeficiency virus 1; assay: Antiviral activity against HIV-1 3B cells infected in human PBMC cells assessed as inhibition of virus-induced cytopathicity after 3 to 4 days by microscopic analysis; type: functional, organism-based; conditions: Human immunodeficiency virus 1, 3B
[32] = test system: Human immunodeficiency virus 1; assay: Ratio of ka for HIV-1 3B gp120 to ka for HIV-1 HXB2 gp41
[33] = test system: Human immunodeficiency virus 1; assay: Ratio of kd for HIV-1 HXB2 gp41 to kd for 3B gp120
[34] = test system: Human immunodeficiency virus 1; assay: Ratio of KD for HIV-1 HXB2 gp41 to KD for HIV-1 3B gp120
Summary of the method: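 SPR was run at 25°C. HIV-1 IIIB gp120 (CHO-derived, 122 RU) and HXB2 gp41 (Pichia-derived, 58 RU) were amine-coupled to a CM5 chip. Compound (2.5–40 μM, 2-fold steps) in HBS-P pH 7.4 with 10 mM CaCl2 was injected for 2 min at 45 μl/min, and dissociation was followed for 6 min. Apparent ka, kd and KD came from a 1:1 model fit of the three lowest concentrations.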

SMILES	fold change (FC) [1]	EC50 [2] [µM]	Activity [3]	CC50 [5] [µM]	Activity [6]	Activity [8]	CC50 [9] [µM]	Activity [10]	Activity [11]	EC50 [12] [µM]	Activity [13]	EC50 [14] [µM]	fold change (FC) [15]	EC50 [16] [µM]	Kd [17] [×10⁻² /s]	Activity [18]	Ratio [19]	EC50 [20] [µM]	Activity [21]	fold change (FC) [22]	also measured
CN[C@@H]1[C@H](O[C@@H]2OC[C@@H](O)[C@H](O)[C@H]2O)[C@@H](O)[C@H](O[C@H]2c3cc(C)c(C(=O)N[C@H](C)C(=O)O)c(O)c3-c3c(cc4c(c3O)C(=O)c3cc(OC)cc(O)c3C4=O)[C@@H]2O)O[C@@H]1C [PRADIMICIN A]	4	6.7	inactive	> 50	inactive	inactive	> 50	inactive	inactive	8	inactive	4.3	2	1.6	2.91	inactive	2	10	inactive	2	CC50 at 168 h [4]: > 50 µM; solubility [7]: > 20 µM; IC50 [23]: 17 µM; Activity [24]: inactive; Activity [25]: inactive; fold change (FC) [26]: 2; solubility [27]: 50 µM (≈ 42 µg/mL)
CN[C@@H]1[C@H](O[C@@H]2O[C@H](CO)[C@@H](O)[C@H](OS(=O)(=O)O)[C@H]2O)[C@@H](O)[C@H](O[C@H]2c3cc(C)c(C(=O)N[C@H](C)C(=O)O)c(O)c3-c3c(cc4c(c3O)C(=O)c3cc(OC)cc(O)c3C4=O)[C@@H]2O)O[C@@H]1C [PRADIMICIN S]	4	17	inactive	> 230	inactive	inactive	> 230	inactive	inactive	17	inactive	12	2	4.4	2.71	inactive	2	17	inactive	2	Stability [28]: Stable; Activity [29]: > 95%; Stability [30]: Stable; EC50 [31]: 8.5 µM; ka ratio [32]: 10; kd ratio [33]: 5; Ratio [34]: 30; IC50 [23]: 21 µM; Activity [24]: inactive; Activity [25]: inactive; fold change (FC) [26]: 2

From ChEMBL document CHEMBL1671680, “Pradimicin S, a highly soluble nonpeptidic small-size carbohydrate-binding antibiotic, is an anti-HIV drug lead for both microbicidal and systemic use” (Antimicrob Agents Chemother, 2010)
